Reference: PMC4550695 (mBio, 2015)

Assays:
P. aeruginosa AmiC [1] = target: T1, P. aeruginosa AmiC (Pseudomonas aeruginosa, UniProt P27017); experiment: Microscale thermophoresis binding to recombinant AmiC; details: for affinity for / interaction with AmiC, in words: MST, pH 7.5, 25°C
Method in brief: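 His-tagged codon-optimised AmiC expressed in E. coli Rosetta2(DE3), purified by IMAC and gel filtration, RED-NHS labelled or unlabelled depending on ligand. AmiC at 50 nM final, mixed with 1:1 serial ligand dilutions in 50 mM Tris-HCl pH 7.5, 150 mM NaCl, 10 mM MgCl2, 0.05% Tween 20. After 5 min incubation, read at 25°C (laser 5/30/5 s); three independent pipettings; KD fitted by mass-action equation.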

P. aeruginosa MPAO1 = experiment: Biofilm formation under static conditions, P. aeruginosa MPAO1; assay type: cell-based, Pseudomonas aeruginosa; details: isatin 10^−5 M alone, 24 h
Method in brief: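 Uses a GFP-plasmid (pSMC2.1) strain; overnight preculture at 37°C diluted into LB with 400 µg/ml kanamycin. Test compound added at 2 h of subculture from DMSO/water (5/95) stock, final DMSO under 0.2%, DMSO-matched controls. After 3 h more, cells pelleted, resuspended in 0.9% NaCl at OD600 0.1, 2 h static attachment on glass slides, then LB 24 h static at 37°C. PBS-rinsed, heat fixed, CLSM/COMSTAT.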

[2] = endogenous, usual order; ref [52]; cited from earlier work
P. aeruginosa AmiC [3] = target: T1, P. aeruginosa AmiC; details: ref [36]; cited from earlier work
[4] = tested on: membrane of P. aeruginosa; details: inducing increased virulence; ref [14]; cited from earlier work
NPR-C receptor = details: mammalian cells; ref [25]; cited from earlier work
Caenorhabditis elegans = details: ref [16]; cited from earlier work
PA14 ΔamiC strain = experiment: Biofilm formation under dynamic conditions, PA14 ΔamiC strain; assay type: cell-based, Pseudomonas aeruginosa; details: BNP 10^−7 M, 24 h, P < 0.05, eight samples from three experiments
P. aeruginosa PA14 = experiment: Biofilm formation under dynamic conditions, P. aeruginosa PA14 wild type; assay type: cell-based, Pseudomonas aeruginosa; details: 24 h
NPR-A receptor = details: mammalian cells; ref [25]; cited from earlier work
P. aeruginosa cAMP = details: ref [17]; cited from earlier work
[5] = tested on: ami operon of P. aeruginosa; experiment: qRT-PCR of ami operon mRNA; assay type: cell-based, Pseudomonas aeruginosa; details: BNP 10^−6 M; data not shown

T1 sequence (P27017 whole entry): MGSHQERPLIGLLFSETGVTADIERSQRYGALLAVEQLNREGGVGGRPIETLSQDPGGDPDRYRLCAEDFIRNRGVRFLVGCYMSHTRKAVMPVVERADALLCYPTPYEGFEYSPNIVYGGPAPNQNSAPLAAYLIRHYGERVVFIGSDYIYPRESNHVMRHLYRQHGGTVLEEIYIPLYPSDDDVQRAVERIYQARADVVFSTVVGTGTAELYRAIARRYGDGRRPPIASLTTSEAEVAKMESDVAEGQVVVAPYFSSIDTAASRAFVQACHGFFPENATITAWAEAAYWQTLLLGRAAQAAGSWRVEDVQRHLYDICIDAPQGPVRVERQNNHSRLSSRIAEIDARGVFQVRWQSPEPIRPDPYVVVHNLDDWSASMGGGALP

Molecule: O=C1Nc2ccccc2C1=O [isatin, indole-2,3-dione]
- Kd (P. aeruginosa AmiC [1]): 600 ± 200 µM
- effect of isatin alone on organization of the biofilm (P. aeruginosa MPAO1): more irregular, with the presence of large water channels
- effect of isatin alone on biomass and thickness of the biofilm (P. aeruginosa MPAO1; two independent experiments): limited and nonsignificant increase
- normal blood isatin concentration [2]: 0.3 to 1.3 µM

Molecule: CC(N)=O [acetamide]
- effect of acetamide on ami operon transcription via AmiC (P. aeruginosa AmiC [3]): triggering the transcription of the whole ami operon

Molecule: dynorphin
- crossing of the membrane of P. aeruginosa [4]: able to freely cross the membrane

Molecule: brain natriuretic peptide [BNP]
- affinity for NPR-C (NPR-C receptor): weak affinity
- effect on P. aeruginosa virulence for Caenorhabditis elegans (Caenorhabditis elegans): without effect
- change of biofilm formation in ΔamiC mutant (PA14 ΔamiC strain): −70.8% ± 12.1%
- affinity for / interaction with AmiC, in words (P. aeruginosa AmiC [1]): no affinity for AmiC
- change of biofilm average thickness (P. aeruginosa PA14; 10^−6 M, PA14, dynamic (flow cell), LB, 37°C, vs control, P < 0.001): −76.0 ± 4.8%
- change of biofilm volume (P. aeruginosa PA14; 10^−6 M, PA14, dynamic (flow cell), LB, 37°C, vs control, P < 0.001, CNP: ten samples from six experiments, BNP: six samples from two experiments): −80.3% ± 4.4%
- number and mean size of mushroom-like structures in the biofilm (P. aeruginosa PA14; 10^−6 M, PA14, dynamic, confocal microscopy): reduction of the number and mean size of mushroom-like structures
- change of biofilm formation (P. aeruginosa PA14; BNP 10^−7 M, PA14 wild type, dynamic, P < 0.001, nine samples from three experiments): −75.1% ± 9.9%
- affinity for NPR-A (NPR-A receptor): strongly binds
- intrabacterial cAMP (P. aeruginosa cAMP): did not modify intrabacterial cAMP levels
- whole ami operon transcriptional activity [5]: no significant effect

B1: osteocrin: specific NPR-C agonist, synthesized by J. Leprince (peptide, UniProt P61366 28-133, looked up)
Osteocrin: VDVTTTEAFDSGVIDVQSTPTVREEKSATDLTAKLLLLDELVSLENDVIETKKKRSFSGFGSPLDRLSAGSVDHKGKQRKVVDHPKRRFGIPMDRIGRNRLSNSRG
modifications: Osteocrin
- affinity for / interaction with AmiC, in words (P. aeruginosa AmiC [1]): very strong interaction
